Paper PMC5051546 (ACS chemical neuroscience, 2016)
Non-standard residues stand in square brackets, D forms with d. Residues, ends and D or L forms follow the SMILES beside them.

Assays:
[1] = molecular target: T1, Aβ(1–40) aggregates (Homo sapiens, UniProt P05067); assay: Nanoparticle tracking analysis; type: biochemical
Procedure, shortened: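 Aβ(1-40) stock prepared by dissolving in 50% acetonitrile, relyophilizing, and reconstituting in urea/glycine buffer at 12 mg/mL. Samples: 28 µM Aβ alone or with 1.4 µM test peptide, or peptide alone. Nanosight LM10, 405 nm laser, video capture started immediately. One 60-s video per time point over 2 h, room temperature, camera level 13. Buffers 0.02 µm-filtered. Number concentration taken from the instrument-defined scattering volume. Only particles above ~30 nm are detected.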

[2] = molecular target: Aβ(1–40) fibrils (Homo sapiens, UniProt P05067); assay: Transmission electron microscopy; type: biochemical; details: 28 μM Aβ + 1.4 μM peptide; 24 h at 37 °C; PBSA
Chain of Aβ(1–40) fibrils (P05067 672-711 limits assumed): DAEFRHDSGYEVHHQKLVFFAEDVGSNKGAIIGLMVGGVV

[3] = molecular target: Aβ(1–40) fibril formation (Homo sapiens, UniProt P05067); assay: Thioflavin T; type: biochemical; details: 28 μM Aβ, 1.4 μM peptide; PBSA, 37 °C, up to 48 h; three replicates
Chain of Aβ(1–40) fibril formation (P05067 672-711 limits assumed): as above
Procedure, shortened: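 Aβ(1-40) stock in urea/glycine buffer, previously relyophilized from 50% acetonitrile. 28 µM Aβ incubated in PBSA at 37 °C alone or with 2.8, 1.4 or 0.28 µM test peptide. At 1 or 4, 24 and 48 h, aliquots mixed with 10 µM ThT in PBS. Excitation 440 nm, emission scanned 460–500 nm. Three serial spectra averaged, ThT/PBS background subtracted, 480 nm intensity compared.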

[4] = Solubility of lyophilized peptide in PBS or water; type: physicochemical
[5] = molecular target: T1, Aβ(1–40) aggregates; assay: Dynamic light scattering; type: biochemical; details: 28 μM Aβ, 1.4 μM peptide; 37 °C; 2 h; z-averaged hydrodynamic diameter; Aβ alone 400 nm after 2 h

T1 sequence (P05067 672-711 limits assumed): as above

Compound: CC[C@H](C)[C@@H]1NC(=O)[C@H]([C@@H](C)O)NC(=O)[C@H](Cc2ccc(O)cc2)NC(=O)[C@H](CCCNC(=N)N)NC(=O)[C@@H]2CCCN2C(=O)[C@H]2CCCN2C(=O)[C@H]([C@@H](C)O)NC(=O)[C@H](C(C)C)NC(=O)[C@H](C(C)C)NC(=O)[C@H](CCCCN)NC(=O)[C@H](CO)NC(=O)[C@H](CCC(N)=O)NC(=O)[C@H](CO)NC(=O)[C@H](Cc2ccc(O)cc2)NC(=O)[C@H](CO)NC(=O)[C@H](Cc2ccc(O)cc2)NC(=O)[C@@H]2CCCN2C(=O)[C@H](CO)NC(=O)[C@H](CC(C)C)NC(=O)[C@H](CC(C)C)NC(=O)[C@H](C)NC(=O)[C@H](C)NC1=O [CG3] (cyclo(SKVVT[dP]PRYTIAALLSPYSYSQ))
- particles from peptide alone (NTA) ([1]; 1.4 μM peptide in the absence of Aβ, detection limit ~30 nm, data not shown): no detectable particles above background
- initial particle number concentration relative to Aβ alone (NTA) ([1]; 28 μM Aβ, 1.4 μM peptide, PBSA, room temperature, shortly after mixing): about 2 fold
- mean hydrodynamic diameter of aggregates after 2 h (NTA) ([1]; 28 μM Aβ, 1.4 μM peptide, number-averaged): ~ 400 nm
- mean hydrodynamic diameter of aggregates shortly after mixing (NTA) ([1]; 28 μM Aβ, 1.4 μM peptide, number-averaged, Aβ alone ~80 nm): 120 nm
- Aβ aggregate morphology by TEM [2]: still a large number of fibrils, but many appeared to be shorter
- inhibition of ThT fluorescence at 20:1 Aβ/peptide [3]: partially inhibited
- solubility ([4]; aqueous buffer): > 650 µg/mL
- solubility ([4]; water): > 600 µM
- effect on size and growth rate of Aβ aggregates (DLS) [5]: size and growth rate of Aβ aggregates increased
